The species named for assay [1] is Rattus norvegicus. The experiment in a line: Inhibition of the sensitization of CA1 pyramidal neurons to depolarization by L-AP6 by the compound at a concentration of 200 uM before 20 minutes. The note with it: Pyramidal neuron. The format is functional, organism-based.
Assay [2] is filed under the species Rattus norvegicus. The experiment in a line: Inhibition of the sensitization of CA1 pyramidal neurons to depolarization by L-AP6 by the compound at a concentration of 200 uM after 20 minutes. The format is functional, organism-based. Particulars: Pyramidal neuron.
The species named for assay [3] is Rattus norvegicus. Put plainly: Compound was tested for the stimulation of Phosphoinositide (PI) hydrolysis in rat hippocampus. The format is functional, organism-based. The method in brief:
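Slices of neonatal (6–11-day-old) Sprague–Dawley rat hippocampus, labelled with [3H]-myo-inositol. Inositol phosphate accumulation was expressed per 100 000 DPM of total incorporated radiolabel (lipid plus soluble IP fraction) under basal conditions. Concentration–response data were fit with Hill coefficient 1. Mean ± SEM of four experiments.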

Assay [4] concerns the target Metabotropic glutamate receptor 5 (Homo sapiens, UniProt P41594). The experiment in a line: Compound was tested for the stimulation of Phosphoinositide (PI) hydrolysis in BHK cells expressing mGluR5a receptor. The class given is functional, cell-based. The method in brief: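 BHK570 cells stably expressing mGluR5a, kept under 2 μM methotrexate selection in DMEM with 5% heat-inactivated FBS, 2 mM glutamine and 5% CO2. Grown to 60–90% confluence, then labelled 16–20 h with 1 μCi/mL [3H]-myo-inositol. PI hydrolysis was measured by the Thomsen method and normalized to 100 000 DPM of total incorporated label. Mean ± SEM of 3–6 experiments; EC50 from concentration–response curves.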

The target of assay [5] is T1, Glutamate receptor ionotropic, AMPA (Rattus norvegicus, UniProt P19490+P19491+P19492+P19493). Put plainly: Inhibition of Ionotropic glutamate receptor AMPA mediated depolarization by the compound at a concentration of 200 uM after 20 minutes in rat.
Assay [6] is filed under the species Rattus norvegicus. The experiment in a line: Inhibition of the sensitization of CA1 pyramidal neurons to depolarization by L-AP6 after reversal with L-alpha-AA. The format is functional, organism-based. The note with it: Pyramidal neuron.
Assay [7] is filed under the species Rattus norvegicus. The experiment in a line: Inhibition of the sensitization of CA1 pyramidal neurons to depolarization by L-AP6 after reversal with L-alpha-AA by the compound at a concentration of 16 uM after 4 minutes. The class given is functional, organism-based. The note with it: Pyramidal neuron. The method in brief:
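Rat hippocampal slices. The sensitization was reversed by treating the slices with 2 mM L-α-aminoadipic acid for 10 min.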

The species entered for assay [8] is Rattus norvegicus. The experiment in a line: Inhibition of the sensitization of CA1 pyramidal neurons to depolarization by L-AP6 by the compound at a concentration of 16 uM before 4 minutes. The format is functional, organism-based. Particulars: Pyramidal neuron. The method, boiled down: (§1)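 Rat hippocampal slices. Sensitization of CA1 neurons to phosphonate depolarization was measured in the QUIS-effect slice assay.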

Assay [9] is filed under the species Rattus norvegicus. The experiment in a line: Inhibition of the sensitization of CA1 pyramidal neurons to depolarization by L-AP6 by the compound at a concentration of 16 uM after 4 minutes. The format is functional, organism-based. The note with it: Pyramidal neuron. The method, boiled down:
as §1

The species entered for assay [10] is Rattus norvegicus. Put plainly: Inhibition of the sensitization of CA1 pyramidal neurons to depolarization by L-AP6 by the compound at a concentration of 400 uM after 20 minutes. The class given is functional, organism-based. Particulars: Pyramidal neuron.
Assay [11] is filed under the species Rattus norvegicus. Put plainly: Inhibition of the sensitization of CA1 pyramidal neurons to depolarization by L-AP6 by the compound at a concentration of 400 uM before 20 minutes. The class given is functional, organism-based. The note with it: Pyramidal neuron.
Assay [12] addresses T1, Glutamate receptor ionotropic, AMPA. The experiment in a line: Inhibition of Ionotropic glutamate receptor AMPA mediated depolarization by the compound at a concentration of 400 uM after 20 minutes in rat.

Metabotropic glutamate receptor 5, sequence (P41594 whole entry): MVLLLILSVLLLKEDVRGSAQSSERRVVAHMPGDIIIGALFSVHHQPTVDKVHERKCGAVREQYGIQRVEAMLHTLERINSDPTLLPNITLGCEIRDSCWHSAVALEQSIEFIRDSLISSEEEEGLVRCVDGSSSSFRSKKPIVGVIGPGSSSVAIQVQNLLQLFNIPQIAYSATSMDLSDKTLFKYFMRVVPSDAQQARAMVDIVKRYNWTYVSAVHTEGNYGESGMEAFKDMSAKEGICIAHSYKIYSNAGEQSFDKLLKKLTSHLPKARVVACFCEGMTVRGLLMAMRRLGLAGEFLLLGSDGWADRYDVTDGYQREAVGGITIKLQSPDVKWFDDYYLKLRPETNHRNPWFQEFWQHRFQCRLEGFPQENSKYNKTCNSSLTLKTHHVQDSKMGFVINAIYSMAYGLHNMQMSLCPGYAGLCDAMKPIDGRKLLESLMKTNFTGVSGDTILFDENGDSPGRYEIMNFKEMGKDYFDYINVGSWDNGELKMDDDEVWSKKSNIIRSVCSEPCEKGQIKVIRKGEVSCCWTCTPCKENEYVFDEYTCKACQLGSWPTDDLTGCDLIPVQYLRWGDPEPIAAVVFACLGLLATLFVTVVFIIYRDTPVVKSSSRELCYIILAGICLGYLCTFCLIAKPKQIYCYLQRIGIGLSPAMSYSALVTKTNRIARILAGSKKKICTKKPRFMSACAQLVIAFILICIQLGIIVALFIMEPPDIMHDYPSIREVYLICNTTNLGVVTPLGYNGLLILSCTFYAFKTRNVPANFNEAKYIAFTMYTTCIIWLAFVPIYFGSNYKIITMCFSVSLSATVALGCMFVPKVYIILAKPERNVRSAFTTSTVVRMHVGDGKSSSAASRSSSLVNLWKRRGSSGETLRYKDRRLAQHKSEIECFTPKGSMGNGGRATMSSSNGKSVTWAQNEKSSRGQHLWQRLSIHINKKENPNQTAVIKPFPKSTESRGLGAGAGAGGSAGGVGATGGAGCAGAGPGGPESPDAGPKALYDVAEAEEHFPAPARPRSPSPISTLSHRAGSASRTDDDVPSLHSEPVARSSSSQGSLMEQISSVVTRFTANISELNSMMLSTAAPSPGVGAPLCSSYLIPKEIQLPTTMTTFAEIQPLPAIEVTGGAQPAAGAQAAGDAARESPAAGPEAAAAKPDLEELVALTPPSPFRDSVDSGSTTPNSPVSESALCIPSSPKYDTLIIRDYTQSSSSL

For the compound `N[C@]1(C(=O)O)C[C@H](n2oc(=O)[nH]c2=O)C1`, the IC50 in the assay listed under Rattus norvegicus [1] is above 10000 µM; in the assay listed under Rattus norvegicus [2] it was 7000 µM; in [5], 69 µM; in the assay filed under Rattus norvegicus [6], above 10000 µM. Also, the EC50 turned out to be 18 µM in the assay listed under Rattus norvegicus [3] and 11 µM in assay [4].
Regarding `N[C@@H](Cn1oc(=O)[nH]c1=O)C(=O)O` [QUISQUALATE], the IC50 in the assay listed under Rattus norvegicus [7] is 1900 µM; in the assay listed under Rattus norvegicus [8], above 10000 µM; in the assay filed under Rattus norvegicus [9], 40 µM.
With `N[C@]1(C(=O)O)C[C@@H](n2oc(=O)[nH]c2=O)C1`, the IC50 in the assay filed under Rattus norvegicus [10] is above 10000 µM; in the assay filed under Rattus norvegicus [11], above 10000 µM; in assay [12] it was 390 µM. For the same compound, the values for the EC50 (in the assay filed under Rattus norvegicus [3]; in [4]) were 53 µM and 49 µM, respectively.

Source of the values: ChEMBL document CHEMBL1132721, “Cyclobutane quisqualic acid analogues as selective mGluR5a metabotropic glutamic acid receptor ligands” (J Med Chem, 1999).
